From PubChem
Exocytosis inh – lytic granule exocytosis inhibition | TALL-104 LAMP-1 surface exposure, flow cytometry; cells stimulated with thapsigargin and PMA | inhibition, % at 10 µM | 360,000 compounds, 0.66% hits;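 active means inhibition above about 55%, limit read from the data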
ASAP1 inh – inhibitors of human ASAP1 ArfGAP activity | ASAP1-stimulated ARF1 GTP hydrolysis, GDP FP detection | inhibition, % at 16.5 µM | 360,000 compounds, 0.19% hits; in the data active means inhibition above about 25%;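 further: 0% = vehicle with enzyme and substrate and 100% = no enzyme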
Target sequence (Q9ULH1 325-724 limits assumed): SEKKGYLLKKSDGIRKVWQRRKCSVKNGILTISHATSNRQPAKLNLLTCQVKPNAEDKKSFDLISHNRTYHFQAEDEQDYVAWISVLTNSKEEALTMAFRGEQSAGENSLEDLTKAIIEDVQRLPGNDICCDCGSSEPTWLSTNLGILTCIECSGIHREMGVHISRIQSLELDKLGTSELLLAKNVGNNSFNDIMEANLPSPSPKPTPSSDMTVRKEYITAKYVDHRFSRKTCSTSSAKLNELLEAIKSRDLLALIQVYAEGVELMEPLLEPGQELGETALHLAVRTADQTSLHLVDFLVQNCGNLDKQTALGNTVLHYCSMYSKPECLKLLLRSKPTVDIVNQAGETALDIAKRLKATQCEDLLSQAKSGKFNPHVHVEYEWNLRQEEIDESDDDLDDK
V-ATPase pH – alters yeast V-ATPase proton transport. S. cerevisiae, pHLuorin cytosolic pH fluorescence. response, % at 10 µM. 350,000 compounds, 0.37% hits; in the data active means response mostly above about 7.3%, no sharp cut-off; inactive means mostly below about 5.4%; further: actives read high
NRP1-CendR mod – modulators of CendR peptide binding to human neuropilin-1. FAM-RPARPAR peptide binding to NRP-1, fluorescence polarization. inhibition, % at 25 µM. 360,000 compounds, 0.85% hits. AID 602438. O14786;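 active means inhibition or corrected inhibition above about 18%, plus a signal ratio from 0.5 to 1.5, limit read from the data, passing the limit was not always enough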
ARFGAP1 inhibitor – inhibits rat ARF GTPase activating protein 1; Q62848; Arfgap1-stimulated ARF1 GTP hydrolysis, GDP FP detection; inhibition, % at 16.5 µM; 360,000 compounds, 0.26% hits; AID 651572;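 active means inhibition above a per-plate limit, mean inhibition of low control wells plus 3 SD, cut at about 25% in these data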;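 further: 0% = DMSO wells with enzyme and 100% = wells lacking Arfgap1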
Target sequence (Q62848 1-136 limits assumed): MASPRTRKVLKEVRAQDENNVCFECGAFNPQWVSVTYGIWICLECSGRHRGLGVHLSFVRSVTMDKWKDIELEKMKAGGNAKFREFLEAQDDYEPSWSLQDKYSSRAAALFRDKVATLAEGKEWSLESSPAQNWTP
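System: truncated rat Arfgap1 GAP domain / Benchmarks: high control wells lacking Arfgap1, low control full reaction with DMSO / Times: compound-enzyme preincubation 20 min, reaction 120 min, detection 60 min, 25 °C / Repeats: one replicate per compound / Also added: human ARF1(Δ1-17)-GTP substrate / Measured by: Tracer-displacement fluorescence polarization with EDTA stop, 620/688 nm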
* hit, by the source's call; nt = not tested or not shown. Only some compounds are listed: those with a hit (about 2.2% of all), similar ones and a draw of the others.

SMILES	Exocytosis inh	ASAP1 inh	V-ATPase pH	NRP1-CendR mod	ARFGAP1 inhibitor
COc1cccc(-n2c(=O)n(Cc3ccccc3)c(=O)c3[nH]cnc32)c1	-0.7	-7.6	3.5	22.1*	-4.1
Cc1c(C(c2ccccc2Br)c2c(C)n(C)n(-c3ccccc3)c2=O)c(=O)n(-c2ccccc2)n1C	-0.7	0.1	-0.5	-3.7	15.6
CCCCNC(=O)CSc1nc2ccc(C)cc2[nH]1	-1.6	-2.2	1.2	34.7*	5.1
CCN1C(=O)/C(=C2/Sc3ccccc3N2CC)SC1=S	-10.8	-8.4	-0.9	48.4*	8.2
CC(Sc1nnc(-c2cccnc2)o1)C(=O)NC1CCCC1 (configuration not stated)	27.2	-0.8	-0.5	22.1*	8.1
COc1ccccc1NC(=O)c1cc(-c2ccc(C)o2)nc2ccccc12	11.6	0.8	-2.9	-2.8	15.3
CCOC(=O)c1cnc2ccc(C)cc2c1NCCO	-3.6	-4.3	2.1	26.7*	9.4
CC1(C)CC(=O)C=C(Nc2ccc(F)cc2F)C1	-4.5	-0.4	-6.3	-0.7	15.1
C#CCOCCOCCOCCNc1nc(N2CCN(C(=O)[C@H](CCCCN)n3cc([C@@H](N)CO)nn3)CC2)nc(N2CCN(C(=O)[C@H](Cc3ccc(O)cc3)n3cc([C@@H](N)CC(C)C)nn3)CC2)n1	67.5*	-16.8	3.7	19.1	9.9
c1ccc(CSc2nnc(-c3ccncc3)o2)cc1	-0.2	7.5	3.4	26.2*	0.0
CCCCCC1C(C(=O)OCC)C(=O)NC1(C(=O)OCC)C(=O)OCC (configuration not stated)	94.7*	-8.5	-1.8	7.2	6.9
CC(=O)Nc1ccc(NC2=Nc3ccccc3N3C2=Nc2c(c(C)nn2-c2ccccc2)C3c2ccccc2)cc1 (configuration not stated)	57.7*	-6.2	-7.3	82.3	4.9
O=C(OCn1ncc(Br)c(Br)c1=O)c1ccccc1Cl	97.5*	nt	-4.0	12.5	nt
CCCCOCCCNC(=O)C[C@H]1C[C@@]2(C(=O)OC)C(=C[C@H](C(C)(C)C)O[C@@H]2C)N(Cc2ccccc2)C1=O	nt	-4.5	nt	nt	-3.5
O=[N+]([O-])c1c(Cl)cc(Cl)cc1Cl	nt	0.1	nt	nt	1.4
CCCCn1c(CCNC(=O)c2ccco2)nc2ccccc21	-0.9	-13.7	1.2	-11.1	4.2
O=C(NC(=S)Nc1ccc(O)cc1)C1CCCC1	-1.9	-1.1	-2.5	-4.2	-5.3
O=C(N[C@H](C(=O)N1CCC[C@H]1C(=O)NC1CCCC1)c1ccccc1)c1ccc(Cl)c(Cl)c1	nt	3.6	nt	nt	11.0
COC(=O)[C@]12C[C@H](CC(=O)N3CCOCC3)C(=O)N(Cc3ccc4c(c3)OCO4)C1=C[C@H](COCc1ccccc1)O[C@@H]2C	nt	-7.0	nt	nt	8.1
CC1(OC(=O)C2CCCC2)C(=O)C=C2C=C3CCCCN3C=C2C1=O (configuration not stated)	-0.6	nt	-1.8	32.4*	nt
CCCCCCCCCC[n+]1cccc2c3ccccc3ccc21	70.3*	-14.0	0.2	4.0	7.5
O=C1CCCN1CCc1cccc2ccccc12	-13.4	-5.8	-0.4	23.4*	-7.5
Nc1ccc2cc3ccccc3cc2c1	3.3	7.8	-8.3	-68.9	3.1
CCCCn1c(CCCNC(=O)c2ccco2)nc2ccccc21	-6.4	-2.2	-1.3	22.2*	-4.7
CN(C)/C(=N\S(=O)(=O)c1ccccc1)c1ccccc1	4.0	-17.7	2.6	27.3*	1.9
SMILES	Exocytosis inh	ASAP1 inh	V-ATPase pH	NRP1-CendR mod	ARFGAP1 inhibitor
Cc1ccc2nc(N3CCN(C)CC3)c(C=O)c(=O)n2c1	4.6	-9.2	-0.9	21.6*	10.1
CCCCN(C)CCNC(=O)c1cc2cc3ccc(OC)cc3nc2o1	9.6	15.0	-0.4	21.1*	1.9
O=[N+]([O-])c1c(Nc2ccccn2)cc(Cl)c2nonc12	97.0*	-11.8	33.0*	137.1	16.8
Cc1nn(-c2ccccc2)c(N2CCCCC2)c1/C=N/NC(=O)c1ccncc1	0.0	-3.5	-0.6	7.0	-4.2
CC(=O)Nc1ccc(C(=O)N2CCCCC2c2cc(C(=O)Nc3ccccc3)no2)cc1 (configuration not stated)	-1.5	-2.7	nt	-13.9	7.9
Clc1cccc(CN2CCN(c3ncc(Cc4ccccc4)cn3)CC2)c1Cl	nt	-1.0	nt	nt	-3.1
COc1ccc(C(=O)Nc2ncc3c(n2)CC(c2ccco2)CC3=O)cc1 (configuration not stated)	16.8	13.1	2.2	35.7*	-6.5
COc1cc(C#Cc2c(-c3cncn3C)n(C)c3ccc(-c4ccc(OC)c(OC)c4)cc23)cc(OC)c1	0.0	5.0	3.0	-5.7	7.8
O=C(c1ccccc1)c1coc2c1C(=O)c1ccccc1C2=O	14.3	12.5	0.7	13.4	7.1
CCCCCc1ccc(CC(=O)O)cc1	-2.3	11.0	2.0	38.4*	-13.5
Cc1c(/C=N/NC(=O)c2ccccc2O)c2ccccn2c1C(=O)c1ccc(F)cc1	78.0*	-0.2	4.1	-6.5	-6.7
CN(C(=O)CSc1nnc(-c2ccc(F)cc2)n1C)C1CCS(=O)(=O)C1 (configuration not stated)	-0.8	-10.1	10.1*	3.6	1.8
CCc1cc2c(nc1CC)CCCN2CCOC	nt	-14.1	nt	nt	7.0
COc1cc(NCCCCC(C)N)c2nccc(C)c2c1 (configuration not stated)	1.4	-2.0	3.0	8.7	4.6
CNC(=O)NC(=O)C(c1ccccc1)N(C)CC1COc2ccccc2O1 (configuration not stated)	-0.3	-2.2	2.5	0.3	-7.4
O=c1[nH]c(Sc2ccc([N+](=O)[O-])cc2[N+](=O)[O-])nc2ccccc12	90.3*	-2.1	1.3	2.8	0.7
CCOC(=O)C1=C(C(=O)OCC)C2N(Cc3ccc(C#N)cc3)c3ccccc3[C@@]23C[C@@H](C(=O)OC)N(S(=O)(=O)c2ccccc2C)C3=N1 (some centres not stated)	nt	9.8	nt	nt	-17.5
COc1ccc(COc2cc(-c3cccc(OC)c3)nc3ccc(NC(=O)c4ccc(N(C)C)cc4)cc23)cc1	-3.7	nt	7.4	28.2*	nt
